Screens: PubChem BioAssay, several laboratories
ABHD5 PLIN5 PPI: ABHD5-PLIN5 interaction inhibitors, primary screen, cell lysate, split luciferase complementation, luminescence; inhibition, % at 4 µM; Perilipin-5 (Homo sapiens) + 1-acylglycerol-3-phosphate O-acyltransferase ABHD5 (Homo …; 360,000 compounds, 0.78% hits; AID 602281, 2012; Split G. princeps luciferase complementation, 4 h;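 active = inhibition above the mean inhibition across every tested compound plus 3 SD, cut at about 22% in these data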
MC4R antagonist: MC4R antagonists of cAMP signaling, primary screen, cell-based, TR-FRET, antagonist arm of biased-ligand search. Melanocortin receptor 4 (Homo sapiens), P32245. MC4R-expressing cells, MTII-stimulated cAMP, LANCE TR-FRET. inhibition, % at 6.5 µM. 360,000 compounds, 0.48% hits. AID 540295, 2011;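 active = inhibition above its plate's cutoff, the mean of tested wells on that plate plus 3 SD, cut at about 29% in these data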
Target sequence (P32245 whole entry, looked up): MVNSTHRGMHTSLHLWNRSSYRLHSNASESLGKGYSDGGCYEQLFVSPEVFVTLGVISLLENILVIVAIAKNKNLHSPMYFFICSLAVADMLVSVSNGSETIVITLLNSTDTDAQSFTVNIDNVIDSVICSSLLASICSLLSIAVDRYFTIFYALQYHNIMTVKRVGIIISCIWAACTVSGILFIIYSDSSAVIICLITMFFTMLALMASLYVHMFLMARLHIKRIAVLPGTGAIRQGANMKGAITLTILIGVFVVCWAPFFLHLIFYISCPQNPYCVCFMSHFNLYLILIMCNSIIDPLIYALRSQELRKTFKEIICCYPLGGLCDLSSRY
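Assay system: human MC4R-expressing U2OS cells; reagent: Melanotan II stimulation of cells; dosing: 6.5 µM single dose; timing: compound 30 min, challenge 1 h, detection 1 h; signal: TR-FRET cAMP assay; replicates: one well per compound, no replicates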
PfG6PD inh: PfG6PD enzyme inhibitors, primary screen, biochemical, fluorescence intensity, uHTS; glucose-6-phosphate dehydrogenase-6-phosphogluconolactonase (Plasmodium falciparum 3D7); inhibition, % at 20 µM; 350,000 compounds, 0.78% hits; PfGluPho enzyme, NADPH resazurin-diaphorase fluorescence;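 active = inhibition reaching at least a set limit at 20 µM in the primary screen, cut at about 59% in these data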
MC4R barr agon: MC4R agonists recruiting beta-arrestin, primary screen, cell-based, luminescence, agonist arm of biased-ligand search; Melanocortin receptor 4 (Homo sapiens), P32245; U2OS MC4R beta-arrestin complementation; percent of melanotan II response, DMSO zero; activation, % at 8.9 µM; 360,000 compounds, 0.98% hits;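 active = activation above a per-plate cutoff, the mean activation of sample wells on that plate plus 3 SD, cut at about 8% in these data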
B2AR ag: beta2AR agonists driving receptor internalization, primary screen, cell-based, FAP fluorogen, flow cytometry | 340,000 compounds, 0.43% hits | Beta-2 adrenergic receptor (Homo sapiens), P07550 | response, % (no concentration beside the values) | AID 504454, 2011 | Am2.2-beta2AR cells;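 active = response above a set limit, near 3 SD of response in nonfluorescent compounds, cut at about 42% in these data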
MC4R barr conf: MC4R beta-arrestin agonists, retest, confirmation, cell-based, luminescence, U2OS. U2OS MC4R beta-arrestin recruitment; scaled DMSO 0%, Melanotan II 100%. activation, % at 8.9 µM. shares compounds with MC4R barr agon. 2,400 compounds, 31% hits;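 active = mean activation across replicates above the hit cutoff set in the earlier primary screen, cut at about 8% in these data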
MOR-DOR barr ag: agonists of MOR-DOR heterodimerization, counter-screen for MC4R biased agonist project, cell-based, luminescence | 2,400 compounds, 5.8% hits | shares compounds with MC4R barr agon | activation, % at 9.2 µM | U2OS PathHunter beta-arrestin, beta-gal luminescence; percent of deltorphin B response, DMSO zero;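 active = mean activation across replicates exceeds the hit threshold derived in the earlier primary screen, cut at about 18% in these data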
Each line names hits and unclear results; the compound was inactive in the other large screens (follow-up assays come after a bar, where shown). Shown are actives, neighbours in structure and some others; about 3% of the full set was active somewhere.

Cc1ccc(S(=O)(=O)CCC(=O)Nc2cc(C)on2)cc1	none (no result: B2AR ag)
COc1ccc(NC(=O)Nc2nc(C(N)Cc3ccc(C(F)(F)F)cc3)cs2)cc1 (configuration not stated)	MC4R barr agon 32.9 (no result: PfG6PD inh, B2AR ag) | MC4R barr conf 28.3 | MOR-DOR barr ag inactive
COc1ccc(Cn2c(=S)[nH]c3ccccc3c2=O)cc1	MC4R barr agon 11 | MC4R barr conf inactive | MOR-DOR barr ag inactive
Cc1ccc(C(C)C)c(OCc2nnc(SCC(=O)Nc3ncc(C)s3)n2C)c1	MC4R barr agon 13 | MC4R barr conf inactive | MOR-DOR barr ag inactive
Cc1ccccc1Nc1nc(-c2cccnc2)nc2ccccc12	none
C=CCNC(=O)NC(=O)COC(=O)/C(C#N)=C/c1cc(C)n(CCC(C)C)c1C	MC4R barr agon 10 | MC4R barr conf inactive | MOR-DOR barr ag inactive
Cc1ccc(OCC(=O)Nc2ccc(NC(=O)c3ccco3)cc2)c(C)c1	MC4R barr agon 18 | MC4R barr conf inactive | MOR-DOR barr ag inactive
COC(=O)c1cc(Nc2cc(C)c3c(O)cccc3n2)cc(C(=O)OC)c1	MC4R barr agon 12 | MC4R barr conf inactive | MOR-DOR barr ag inactive
Cc1ccc(OCC(=O)Nc2cccc(-c3nnc(-c4ccccc4)o3)c2)c(C)c1	MC4R barr agon 35 | MC4R barr conf inactive | MOR-DOR barr ag inactive
COc1ccc(C(CCNCc2ccc(N(C)C)cc2)C(C)C)cc1 (configuration not stated)	none
COc1ccccc1C(CNC(=O)c1cc(S(=O)(=O)N2CCOCC2)ccc1C)N1CCCC1 (configuration not stated)	none
COc1ccc(NC(=O)c2cc(-c3ccco3)on2)c(OC)c1	MC4R barr agon 10.3 | MC4R barr conf inactive | MOR-DOR barr ag inactive
CN(C(=O)c1ccc(OC2CCN(CCc3ccccc3)CC2)cc1)C1CCCCC1	none
O=C(O)CCN1C(=O)/C(=C/c2cn(-c3ccccc3)nc2-c2cccs2)SC1=S	MC4R barr agon 26.5 | MC4R barr conf inactive | MOR-DOR barr ag inactive
CCOC(=O)CSc1nc2sc(C)c(C)c2c(=O)[nH]1	none
C=CCN1C(=O)c2ccc(C(=O)N3CCN(S(=O)(=O)c4ccccc4Br)CC3)cc2C1=O	none
CN1C(=O)[C@H]2[C@@H](c3ccc(C(F)(F)F)cc3)N[C@]3(CCCN(Cc4ccc(Cl)cc4)C3=O)[C@H]2C1=O	MC4R barr agon 9.7 (no result: B2AR ag) | MC4R barr conf inactive | MOR-DOR barr ag inactive
COc1cc(C(=O)NC(=S)Nc2ccc(NC(=O)c3ccco3)cc2)cc(OC)c1OC	MC4R barr agon 11 | MC4R barr conf inactive | MOR-DOR barr ag inactive
Oc1ccc2ccccc2c1CN1CCOCC1	none
O=C(CSC1=Nc2ccccc2C2CC=NN12)Nc1ccc(F)cc1Cl (configuration not stated)	MC4R barr agon 25.6 | MC4R barr conf inactive | MOR-DOR barr ag inactive
CC(C)(C)c1ccc(Cn2nnc3c(=O)[nH]c(C4CCCN(C(=O)c5cccs5)C4)nc32)cc1 (configuration not stated)	none
Cc1cc(F)ccc1C(O)c1ncc(-c2ccccc2F)[nH]1 (configuration not stated)	none (no result: PfG6PD inh, B2AR ag)
Cc1cc(C)nc(SCC(=O)Nc2ncc(Cc3ccc(Cl)c(Cl)c3)s2)n1	MC4R barr agon 21 | MC4R barr conf inactive | MOR-DOR barr ag inactive
O=C(NC(=S)Nc1nc(-c2ccccc2)cs1)c1cccs1	MC4R barr agon 11 | MC4R barr conf inactive | MOR-DOR barr ag inactive
S=C(Nc1cccc(Cl)c1Cl)Nn1cnnc1	none
Cc1ccc(S(=O)(=O)Nc2cccc(C(=O)NCC3CCCO3)c2)cc1F (configuration not stated)	none
COc1cccc2cc(-c3nnc(SCC(=O)Nc4cc(C(F)(F)F)ccc4Cl)n3N)oc12	MC4R barr agon 21.1 | MC4R barr conf inactive | MOR-DOR barr ag inactive
Cc1cc(F)cc(-c2cc(C(=O)NCc3cccc(Cl)c3)[nH]n2)c1	MC4R barr agon 13 (no result: PfG6PD inh, B2AR ag) | MC4R barr conf inactive | MOR-DOR barr ag inactive
CCN1CCN(c2nc(N)c([N+](=O)[O-])c(Nc3ccc(C)cc3)n2)CC1	none
CC(=O)Nc1cccc(-c2ccnc3c2CC(C(=O)NCc2ccco2)O3)c1 (configuration not stated)	none (no result: PfG6PD inh, B2AR ag)
O=C(NC(=S)Nc1ccc(NC(=O)c2cccs2)cc1)c1cc2ccccc2o1	MC4R barr agon 26.3 | MC4R barr conf 9.6 | MOR-DOR barr ag inactive
CCOc1ccc(/C=C/C(=O)c2c(O)cc(C)oc2=O)cc1	none
CSc1cccc(NC(=O)CN(c2ccc(C)cc2C)S(C)(=O)=O)c1	MC4R barr agon 10.1 | MC4R barr conf inactive | MOR-DOR barr ag inactive
COc1cc(NC(=O)Nc2nc(C(N)Cc3ccc(C(F)(F)F)cc3)cs2)cc(OC)c1OC (configuration not stated)	MC4R barr agon 20.4 (no result: PfG6PD inh, B2AR ag) | MC4R barr conf 20.8 | MOR-DOR barr ag inactive
Cc1ccc(OCc2ccc(C(=O)Nc3nccs3)o2)cc1	MC4R barr agon 15 | MC4R barr conf inactive | MOR-DOR barr ag inactive
Cc1ccc(NC(=O)c2ncn(CCCNCCCN(C)C)n2)cc1C	none
Cc1c2n(c3ccccc13)CCN(C)C2	none
CCN(CC(=O)NCc1ccc(F)cc1)C(=O)CN1CCN(c2cc(Cl)ccc2C)CC1	none
NC(Cc1ccc(C(F)(F)F)cc1)c1csc(NC(=O)NCCc2ccccc2)n1 (configuration not stated)	MC4R barr agon 14.1 (no result: PfG6PD inh, B2AR ag) | MC4R barr conf 22.1 | MOR-DOR barr ag 18.1
CCOCCCN(Cc1ccco1)C(=O)c1cc2c(=O)[nH]c3ccc(C)cc3c2s1	MC4R barr agon 11 | MC4R barr conf 18 | MOR-DOR barr ag inactive
COc1ccc2nc(NC(=O)CSc3nc4cccnc4n3C)sc2c1	MC4R barr agon 16.9 | MC4R barr conf 36.6 | MOR-DOR barr ag inactive
O=C(CNCc1cccs1)Nc1ccc(OC(F)(F)F)cc1	none
C/C(=N\Nc1nncc2ccccc12)c1cccc(OC(F)F)c1	MC4R barr agon 17 | MC4R barr conf inactive | MOR-DOR barr ag inactive
CCOC(=O)c1c(NC(C)=O)sc2c1CCN(Cc1ccccc1)C2	none
O=C(N/N=C1/CC(c2ccccc2)Oc2ccccc21)C1CC1 (configuration not stated)	MC4R barr agon 9.6 | MC4R barr conf 8.7 | MOR-DOR barr ag inactive
COc1ccc(CCNc2nc(-c3cccnc3)nc3ccccc23)cc1OC	none
Cc1ccccc1OCC(=O)N=Nc1c(O)n(C)c2ccccc12	MC4R barr agon 18 | MC4R barr conf inactive | MOR-DOR barr ag inactive
Cc1cc(C)c(OCC(=O)Nc2ccc(NC(=O)c3ccco3)cc2)c([N+](=O)[O-])c1	MC4R barr agon 13 | MC4R barr conf inactive | MOR-DOR barr ag inactive
